Measurements from ChEMBL document CHEMBL1150781, “High-level gentamicin resistance mediated by a Tn4001-like transposon in seven nonclonal hospital isolates of Streptococcus pasteurianus” (2007).
In brackets after ≈: the same amount, converted by molar mass.

Tests used:
Format in all cases: functional
[1] = tested on: Streptococcus pasteurianus; experiment: Antibacterial activity against high-level gentamicin resistant Streptococcus pasteurianus SB41 isolate carrying transposon-borne resistance gene [aac(6')Ie-aph(2'')Ia] by agar dilution method
Method in brief: (§1)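 MIC by agar dilution following CLSI guidelines; test organisms were clinical S. bovis/S. pasteurianus isolates recovered from blood cultures.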

[2] = tested on: Streptococcus pasteurianus; experiment: Antibacterial activity against high-level gentamicin resistant Streptococcus pasteurianus SB33 isolate carrying transposon-borne resistance gene [aac(6')Ie-aph(2'')Ia] by agar dilution method; method in brief: as §1
[3] = tested on: Streptococcus pasteurianus; experiment: Antibacterial activity against high-level gentamicin resistant Streptococcus pasteurianus SB10 isolate carrying transposon-borne resistance gene [aac(6')Ie-aph(2'')Ia] by agar dilution method; method in brief: as §1
[4] = tested on: Enterococcus faecalis; experiment: Antimicrobial activity against Enterococcus faecalis ATCC 29212 by agar dilution method
[5] = tested on: Streptococcus pasteurianus; experiment: Antibacterial activity against high-level gentamicin resistant Streptococcus pasteurianus SB30 isolate carrying transposon-borne resistance gene [aac(6')Ie-aph(2'')Ia] by agar dilution method; method in brief: as §1
[6] = tested on: Streptococcus equinus; experiment: Antibacterial activity against Streptococcus bovis ATCC 33317 by agar dilution method
Method in brief: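 MIC read by agar dilution against S. bovis/S. pasteurianus, run to CLSI guidelines.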

[7] = tested on: Streptococcus pasteurianus; experiment: Antibacterial activity against high-level gentamicin resistant Streptococcus pasteurianus SB28 isolate carrying transposon-borne resistance gene [aac(6')Ie-aph(2'')Ia] by agar dilution method; method in brief: as §1
[8] = tested on: Streptococcus pasteurianus; experiment: Antibacterial activity against high-level gentamicin resistant Streptococcus pasteurianus SB40 isolate carrying transposon-borne resistance gene [aac(6')Ie-aph(2'')Ia] by agar dilution method; method in brief: as §1
[9] = tested on: Streptococcus pasteurianus; experiment: Antibacterial activity against high-level gentamicin resistant Streptococcus pasteurianus SB34 isolate carrying transposon-borne resistance gene [aac(6')Ie-aph(2'')Ia] by agar dilution method; method in brief: as §1

SMILES	MIC [1] [µg/mL]	MIC [2] [µg/mL]	MIC [3] [µg/mL]	MIC [4] [µg/mL]	MIC [5] [µg/mL]	MIC [6] [µg/mL]	MIC [7] [µg/mL]	MIC [8] [µg/mL]	MIC [9] [µg/mL]
CCN[C@@H]1C[C@H](N)[C@@H](O[C@H]2OC(CN)=CC[C@H]2N)[C@H](O)[C@H]1O[C@H]1OC[C@](C)(O)[C@H](NC)[C@H]1O [NETILMICIN]	8 (≈ 16.8 µM)	16 (≈ 33.6 µM)	64 (≈ 135 µM)	4 (≈ 8.41 µM)	128 (≈ 269 µM)	16 (≈ 33.6 µM)	512 (≈ 1080 µM)	16 (≈ 33.6 µM)	32 (≈ 67.3 µM)
NC[C@H]1O[C@H](O[C@H]2[C@H](O)[C@@H](O[C@H]3O[C@H](CO)[C@@H](O)[C@H](N)[C@H]3O)[C@H](N)C[C@@H]2N)[C@H](O)[C@@H](O)[C@@H]1O [KANAMYCIN]	> 4100	4100 (≈ 8450 µM)	> 4100	16 (≈ 33 µM)	4100 (≈ 8450 µM)	128 (≈ 264 µM)	> 4100	> 4100	> 4100
NCC[C@H](O)C(=O)N[C@@H]1C[C@H](N)[C@@H](O[C@H]2O[C@H](CN)[C@@H](O)[C@H](O)[C@H]2O)[C@H](O)[C@H]1O[C@H]1O[C@H](CO)[C@@H](O)[C@H](N)[C@H]1O [AMIKACIN]	32 (≈ 54.6 µM)	32 (≈ 54.6 µM)	64 (≈ 109 µM)	64 (≈ 109 µM)	128 (≈ 219 µM)	64 (≈ 109 µM)	512 (≈ 874 µM)	32 (≈ 54.6 µM)	32 (≈ 54.6 µM)
CN[C@@H]1[C@H](O[C@H]2[C@H](O[C@H]3[C@H](O)[C@@H](O)[C@H](N=C(N)N)[C@@H](O)[C@@H]3N=C(N)N)O[C@@H](C)[C@]2(O)C=O)O[C@@H](CO)[C@H](O)[C@H]1O [STREPTOMYCIN]	32 (≈ 55 µM)	32 (≈ 55 µM)	32 (≈ 55 µM)	32 (≈ 55 µM)	64 (≈ 110 µM)	64 (≈ 110 µM)	64 (≈ 110 µM)	32 (≈ 55 µM)	32 (≈ 55 µM)
CN(C)c1ccc(O)c2c1C[C@H]1C[C@H]3[C@H](N(C)C)C(O)=C(C(N)=O)C(=O)[C@@]3(O)C(O)=C1C2=O [MINOCYCLINE]	8 (≈ 17.5 µM)	16 (≈ 35 µM)	8 (≈ 17.5 µM)	–	8 (≈ 17.5 µM)	–	16 (≈ 35 µM)	16 (≈ 35 µM)	0.12 (≈ 0.262 µM)
CCC[C@@H]1C[C@@H](C(=O)N[C@@H]([C@H]2O[C@H](SC)[C@H](O)[C@@H](O)[C@H]2O)[C@H](C)Cl)N(C)C1 [CLINDAMYCIN]	512 (≈ 1200 µM)	512 (≈ 1200 µM)	256 (≈ 602 µM)	4 (≈ 9.41 µM)	0.5 (≈ 1.18 µM)	< 0.03	16 (≈ 37.6 µM)	512 (≈ 1200 µM)	128 (≈ 301 µM)
CN(C)[C@@H]1C(O)=C(C(N)=O)C(=O)[C@@]2(O)C(O)=C3C(=O)c4c(O)cccc4[C@@](C)(O)[C@H]3C[C@@H]12 [TETRACYCLINE]	256 (≈ 576 µM)	256 (≈ 576 µM)	128 (≈ 288 µM)	16 (≈ 36 µM)	128 (≈ 288 µM)	0.25 (≈ 0.563 µM)	128 (≈ 288 µM)	256 (≈ 576 µM)	0.25 (≈ 0.563 µM)
CC[C@H]1OC(=O)[C@H](C)[C@@H](O[C@H]2C[C@@](C)(OC)[C@@H](O)[C@H](C)O2)[C@H](C)[C@@H](O[C@@H]2O[C@H](C)C[C@H](N(C)C)[C@H]2O)[C@](C)(O)C[C@@H](C)C(=O)[C@H](C)[C@@H](O)[C@]1(C)O [ERYTHROMYCIN]	> 512	> 512	> 512	2 (≈ 2.73 µM)	> 512	0.06 (≈ 0.0818 µM)	> 512	> 512	> 512
